According to ChEMBL document CHEMBL3244365, “Synthesis of potential hypolipidemic agents. Reaction of substituted phenyl 2,3-epoxypropyl ethers with adenine, uracil, and thymine” (J Med Chem, 1978):
Calls of active or inactive are those of the source. The calls are words filed in the database; no cut-off is given here.

How the values were obtained:
Rattus norvegicus [1] = test: Hypolipidemic activity in Sprague-Dawley rat assessed as decrease in serum cholesterol at 10 mg/kg/day, po after 22 to 24 hrs by Liebermann-Burchard reaction (reference value: 100 +/- 8%); type: functional
Procedure, shortened: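 Male Sprague-Dawley rats were kept on rodent chow with water ad libitum. Compounds were suspended and homogenized in 1% CMC-water and given by oral intubation once daily at 11:00 a.m., with doses based on weekly body weights. Tail-vein blood was taken 22-24 h after dosing into nonheparinized microcapillary tubes and centrifuged 3 min. Serum cholesterol (mg %) was measured on duplicate 30-μl non-hemolyzed samples by a modified Liebermann-Burchard reaction.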

Rattus norvegicus [2] = organism: Rattus norvegicus; test: Inhibition of rat phosphatidate phosphohydrolase in liver microsomes assessed as reduction in enzyme activity at 2 mmol
Rattus norvegicus [3] = test: Hypolipidemic activity in Sprague-Dawley rat assessed as incorporation of [1,3-14C]glycerol in liver phospholipid at 100 mg/kg, po qd for 1 week (reference value: 100 +/- 8.3%); conditions: 168 h
Rattus norvegicus [4] = test: Hypolipidemic activity in Sprague-Dawley rat assessed as decrease in liver triglyceride at 10 mg/kg, po qd for 1 week (reference value: 100 +/- 8.4%); type: functional; conditions: 168 h
Liver microsome = test: Hypolipidemic activity in rat liver microsomes assessed as inhibition of incorporation of [1,3-14C]glycerol 3-phosphate ino neutral lipid at 0.5 to 5 mM; type: functional
Procedure, shortened: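 Rat liver microsomes were incubated with sn-[1,3-14C]glycerol 3-phosphate in the presence of ATP, palmitate, CoA and Mg2+. Label incorporated into neutral lipid (diglyceride + triglyceride) was measured, and phosphatidic acid accumulation was also followed.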

Rattus norvegicus [5] = test: Hypolipidemic activity in Sprague-Dawley rat assessed as liver triglyceride level at 100 mg/kg, po qd for 1 week (reference value: 100 +/- 8.4%); conditions: 168 h
Rattus norvegicus [6] = test: Toxicity in Sprague-Dawley rat assessed as change in body weight at 10 to 100 mg/kg, po; type: organism-based; set-up: dose 10-100 mg/kg, route oral; conditions: in vivo
Procedure, shortened: (§1)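 Male Sprague-Dawley rats received 10-100 mg/kg orally once daily for 7 days as a 1% CMC-water suspension. Body weight gain, food intake and deaths were monitored.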

Rattus norvegicus [7] = test: Hypolipidemic activity in Sprague-Dawley rat assessed as decrease in serum triglyceride at 50 mg/kg, po qd for 1 week (reference value: 100 +/- 5.3%); type: functional; conditions: 168 h
Rattus norvegicus [8] = test: Hypolipidemic activity in Sprague-Dawley rat assessed as inhibition of incorporation of [1,3-14C]glycerol in liver triglyceride at 50 mg/kg, po qd for 1 week (reference value: 100 +/- 8.4%); values are per cent of control; conditions: 168 h
Rattus norvegicus [9] = test: Hypolipidemic activity in Sprague-Dawley rat assessed as inhibition of incorporation of [1,3-14C]glycerol in liver phospholipid at 50 mg/kg, po qd for 1 week (reference value: 100 +/- 8.3%); values are per cent of control; conditions: 168 h
Rattus norvegicus [10] = test: Hypolipidemic activity in Sprague-Dawley rat assessed as decrease in serum triglyceride at 10 mg/kg, po qd for 1 week (reference value: 100 +/- 5.3%); type: functional; conditions: 168 h
Rattus norvegicus [11] = test: Hypolipidemic activity in Sprague-Dawley rat assessed as decrease in serum triglyceride at 100 mg/kg, po qd for 1 week (reference value: 100 +/- 5.3%); type: functional; conditions: 168 h
Rattus norvegicus [12] = test: Toxicity in Sprague-Dawley rat assessed as change in food intake at 10 to 100 mg/kg, po; type: organism-based; set-up: dose 10-100 mg/kg, route oral; conditions: in vivo; procedure, shortened: as §1
Rattus norvegicus [13] = test: Hypolipidemic activity in Sprague-Dawley rat assessed as change in liver triglyceride at 50 mg/kg, po qd for 1 week (reference value: 100 +/- 8.4%); conditions: 168 h
Rattus norvegicus [14] = test: Hypolipidemic activity in Sprague-Dawley rat assessed as inhibition of incorporation of [1,3-14C]glycerol in liver triglyceride at 10 mg/kg, po qd for 1 week (reference value: 100 +/- 8.4%); values are per cent of control; conditions: 168 h
Rattus norvegicus [15] = test: Hypolipidemic activity in Sprague-Dawley rat assessed as incorporation of [1,3-14C]glycerol in liver phospholipid at 10 mg/kg, po qd for 1 week (reference value: 100 +/- 8.3%); conditions: 168 h
Rattus norvegicus [16] = test: Hypolipidemic activity in Sprague-Dawley rat assessed as inhibition of incorporation of [1,3-14C]glycerol in liver triglyceride at 100 mg/kg, po qd for 1 week (reference value: 100 +/- 8.4%); values are per cent of control; conditions: 168 h

**Q.** `Cc1cn(CC(O)COc2ccc(Cl)cc2)c(=O)[nH]c1=O` (stereo unspecified) was tested. Which level, % of control at 10 mg/kg/day (Rattus norvegicus [1]) did it give?
**A.** 96%

**Q.** With `Nc1ncnc2c1ncn2CC(O)CSc1ccc(Cl)cc1` (stereo unspecified) as the compound, how does the level, % of control at 10 mg/kg/day (Rattus norvegicus [1]) read?
**A.** 79%

**Q.** Which level, % of control at 10 mg/kg/day (Rattus norvegicus [1]) does the source give for `CC(C)(C)c1ccc(OCC(O)Cn2cnc3c(N)ncnc32)cc1` (stereo unspecified) here?
**A.** 110%

**Q.** How did the level, % of control at 10 mg/kg/day (Rattus norvegicus [1]) turn out when `CC(=O)c1ccc(OCC(O)Cn2cnc3c(N)ncnc32)cc1` (stereo unspecified) was run?
**A.** 99%

**Q.** How did the level, % of control at 10 mg/kg/day (Rattus norvegicus [1]) turn out when `COc1ccc(OCC(O)Cn2cnc3c(N)ncnc32)cc1` (stereo unspecified) was run?
**A.** 93%

**Q.** `Nc1ncnc2c1ncn2CC(O)COc1ccc(Br)cc1` (stereo unspecified) was tested. Which level, % of control at 10 mg/kg/day (Rattus norvegicus [1]) did it give?
**A.** 96%

**Q.** For `O=c1ccn(CC(O)COc2ccc(Cl)cc2)c(=O)[nH]1` (stereo unspecified), which level, % of control at 10 mg/kg/day (Rattus norvegicus [1]) is on record?
**A.** 102%

**Q.** With `COc1ccc(OCC(O)Cn2ccc(=O)[nH]c2=O)cc1` (stereo unspecified) as the compound, how does the level, % of control at 10 mg/kg/day (Rattus norvegicus [1]) read?
**A.** 93%

**Q.** With `Cc1ccc(OCC(O)Cn2ccc(=O)[nH]c2=O)cc1` (stereo unspecified) as the compound, how does the level, % of control at 10 mg/kg/day (Rattus norvegicus [1]) read?
**A.** 89%

**Q.** How did the level, % of control at 10 mg/kg/day (Rattus norvegicus [1]) turn out when `Nc1ncnc2c1ncn2CC(O)COc1ccccc1Cl` (stereo unspecified) was run?
**A.** 93%

**Q.** Which level, % of control at 10 mg/kg/day (Rattus norvegicus [1]) does the source give for `Nc1ncnc2c1ncn2CC(O)COc1cccc(Cl)c1` (stereo unspecified) here?
**A.** 97%

**Q.** `Nc1ncnc2c1ncn2CC(O)COc1ccc(C(=O)c2ccccc2)cc1` (stereo unspecified) was tested. Which level, % of control at 10 mg/kg/day (Rattus norvegicus [1]) did it give?
**A.** 118%

**Q.** `Nc1ncnc2c1ncn2CC(O)COc1ccc(Cl)cc1` (stereo unspecified) was tested. Which inhibition (Rattus norvegicus [2]) did it give?
**A.** 50%

**Q.** And the level, % of control at 100 mg/kg (Rattus norvegicus [3])?
**A.** 36.7%

**Q.** And the level, % of control at 10 mg/kg (Rattus norvegicus [4])?
**A.** 57.6%

**Q.** And the inhibition (Liver microsome)?
**A.** Active

**Q.** What about the level, % of control at 100 mg/kg (Rattus norvegicus [5]) of the same compound?
**A.** 345%

**Q.** What about the Activity (Rattus norvegicus [6]) of the same compound?
**A.** Non-toxic

**Q.** And the level, % of control at 50 mg/kg (Rattus norvegicus [7])?
**A.** 38.5%

**Q.** And the level, % of control at 10 mg/kg/day (Rattus norvegicus [1])?
**A.** 93%

**Q.** What about the level, % of control at 50 mg/kg (Rattus norvegicus [8]) of the same compound?
**A.** 29%

**Q.** What about the level, % of control at 50 mg/kg (Rattus norvegicus [9]) of the same compound?
**A.** 33.5%

**Q.** What about the level, % of control at 10 mg/kg (Rattus norvegicus [10]) of the same compound?
**A.** 73%

**Q.** And the level, % of control at 100 mg/kg (Rattus norvegicus [11])?
**A.** 40.3%

**Q.** And the Activity (Rattus norvegicus [12])?
**A.** Non-toxic

**Q.** What about the level, % of control at 50 mg/kg (Rattus norvegicus [13]) of the same compound?
**A.** 252%

**Q.** What about the level, % of control at 10 mg/kg (Rattus norvegicus [14]) of the same compound?
**A.** 36.7%

**Q.** What about the level, % of control at 10 mg/kg (Rattus norvegicus [15]) of the same compound?
**A.** 74.9%

**Q.** What about the level, % of control at 100 mg/kg (Rattus norvegicus [16]) of the same compound?
**A.** 31.8%

**Q.** With `Nc1ncnc2c1ncn2CC(O)COc1ccc(F)cc1` (stereo unspecified) as the compound, how does the level, % of control at 10 mg/kg/day (Rattus norvegicus [1]) read?
**A.** 86%

**Q.** How did the level, % of control at 10 mg/kg/day (Rattus norvegicus [1]) turn out when `Cc1ccc(OCC(O)Cn2cc(C)c(=O)[nH]c2=O)cc1` (stereo unspecified) was run?
**A.** 99%
